According to ChEMBL document CHEMBL1151482, “Phenolic constituents from the stem bark of Magnolia officinalis” (J Nat Prod, 2009):
Values after ≈ are worked out from the molar mass of the structure shown.

Key:
BV-2 = test: Antiinflammatory activity in mouse BV2 cells assessed as inhibition of LPS-induced NO production after 24 hrs by Griess reagent method; type: functional, cell-based; details: BV-2, 24 h
Procedure, shortened: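 Microglial BV2 cells treated with test agents, then stimulated with LPS (0.5 µg/mL); nitrite accumulated in medium over 24 h measured with Griess reagent as NO readout; IC50 taken from concentration-response curves.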

[1] = test system: Radical scavenging activity; test: Antioxidant activity assessed as DPPH free radical scavenging activity; type: functional
Procedure, shortened: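 Diluted drugs combined with DPPH solution in microplate; absorbance read at 517 nm; IC50 derived from concentration-response curves.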

[2] = Inhibition of NADPH oxidase-mediated ROS production in LPS-stimulated mouse BV2 cells after 20 mins by flow cytometry; type: cell-based; details: BV-2, 20 min
Procedure, shortened: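 BV2 cells preloaded with 2′,7′-dichlorofluorescin diacetate, exposed to test agents for 20 min, then LPS-stimulated; H2O2 quantified 30 min later by flow cytometry, expressed as mean channel fluorescence; IC50 from concentration-response curves.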

Structure (SMILES): C=CCc1ccc(O)c(-c2cc(C=O)ccc2O)c1 [MAGNALDEHYDE]
- IC50 (BV-2): 9.2 µg/mL (≈ 36.2 µM)

Structure (SMILES): C=CCc1cc(-c2cc(O)ccc2O)ccc1O [MAGNATRIOL B]
- IC50 [1]: 27.6 µg/mL (≈ 114 µM)
- IC50 (BV-2): 0.5 µg/mL (≈ 2.06 µM)
- IC50 [2]: 20.6 µg/mL (≈ 85 µM)

Structure (SMILES): C=CCc1ccc(O)c(-c2cc(O)ccc2O)c1 [RANDAIOL]
- IC50 [1]: 21.6 µg/mL (≈ 89.2 µM)
- IC50 (BV-2): 1.2 µg/mL (≈ 4.95 µM)
